Data as given in PubChem BioAssay AID522 (The Scripps Research Institute Molecular Screening Center, 2006).
Out of some 65,000 compounds screened, about 1,200 (1.8%) were called active.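 The calls were made as follows: active = activation above the mean activation of all tested compounds plus 3 SD (cut at about 50% in these data); inactive = the rest.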 What follows is part of a selection rich in actives, with near analogues and random picks from the rest.

What follows are molecules tested against Steroidogenic factor 1 (Homo sapiens) (UniProt Q13285) (assay: SF-1 ligand-binding domain transactivation enhancers – cell-based, CHO-K1, Gal4-SF-1 LBD, luciferase luminescence, primary screen (AID 522)). Details: CHO-K1 Gal4-SF-1 LBD luciferase reporter; at 10 µM; active compounds read high; % increase over DMSO SF-1-specific signal.
Chain of Steroidogenic factor 1 (Homo sapiens) (Q13285 whole entry, looked up, the tested form may be a part): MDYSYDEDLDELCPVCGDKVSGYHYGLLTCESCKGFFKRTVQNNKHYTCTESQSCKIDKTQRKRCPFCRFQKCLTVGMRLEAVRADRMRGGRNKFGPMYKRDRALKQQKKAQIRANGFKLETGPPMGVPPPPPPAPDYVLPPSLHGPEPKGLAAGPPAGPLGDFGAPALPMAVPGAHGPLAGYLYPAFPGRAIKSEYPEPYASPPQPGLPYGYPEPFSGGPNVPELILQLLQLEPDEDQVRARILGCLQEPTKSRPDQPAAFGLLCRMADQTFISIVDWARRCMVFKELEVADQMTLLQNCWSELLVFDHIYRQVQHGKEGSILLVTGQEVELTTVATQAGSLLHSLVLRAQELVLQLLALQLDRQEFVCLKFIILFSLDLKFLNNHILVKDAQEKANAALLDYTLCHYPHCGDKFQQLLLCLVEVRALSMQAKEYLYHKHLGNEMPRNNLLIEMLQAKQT
Procedure, shortened: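 Assay system: CHO-K1 cells co-transfected with Gal4 DBD–human SF-1 LBD, 5xGal4 luciferase reporter / Input: 4,000 cells per well / Incubation: 20 h compound exposure at 37 °C after 1 h cell settling / Detection: SteadyLite luciferase luminescence / Control set: DMSO negative control and −SF1 background wells / Replication: one test per compound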

SMILES	activation
Cc1cc(N2C(=O)C(=O)/C(=C(/O)c3ccccc3)C2c2cccc(Br)c2)no1 (stereo unspecified)	2.6% (inactive)
Cc1cc(C(F)(F)F)c(C#N)c(SCC(=O)NC2CC2)n1	-6.7% (inactive)
COc1cccc2sc(Nc3nc(C)c(C(C)=O)s3)nc12	109% (active)
Cc1nc2nc(SCC(=O)NCc3ccco3)nn2c(C)c1Cc1ccccc1	5.7% (inactive)
CCOC(=O)C1CCN(C(=O)CC2C(=O)N(Cc3ccccc3)C(C)c3nc4ccccc4n32)CC1 (stereo unspecified)	14.5% (inactive)
CC(C)CNC(=O)c1cc(-c2ccc(Br)cc2)on1	52.5% (active)
O=C(c1c(Cl)nc2sccn12)N1CCCc2ccccc21	4.7% (inactive)
Cc1ccc(S(=O)(=O)Nc2ccc3ncccc3c2)cc1	-16.8% (inactive)
COc1cc(-c2nc(-c3ccncc3)no2)cc(OC)c1OC	-2.5% (inactive)
c1c2c(cc3sc(N4CCCCC4)nc13)OCCO2	-71.4% (inactive)
O=C(O)Cc1ccc(NC(=O)c2cccs2)cc1	-7.4% (inactive)
CCN(C(=O)CSc1ncn[nH]1)c1cccc2ccccc12	16.4% (inactive)
CCC(=O)Nc1cccc(NC(=O)c2cccnc2)c1	-0.4% (inactive)
O=C(OCC(=O)N1CCCC1)c1ccco1	14.1% (inactive)
C=C(C)CSc1nc(N)c2c3c(sc2n1)CCC3	51.5% (active)
CC(C)c1ccc(NC(=O)NC2CCCCC2)cc1	100% (active)
CCN1C(=O)/C(=C2\SC(N3CCCCC3)=NC2=O)c2ccccc21	53.9% (active)
O=C(Nc1ccccc1C(F)(F)F)c1cc(-c2ccc(O)cc2)on1	64.4% (active)
Cc1ccnc(NC(=O)c2ccc(NC(=O)c3ccco3)cc2)c1	46.9% (inactive)
O=C(CSc1nc2[nH]ncc2c(=O)n1-c1ccccc1)N1CCCc2ccccc21	22.2% (inactive)
COCCCNC(=O)Cn1cc(C(=O)C2CC2)c2ccccc21	1.7% (inactive)
CCOc1ccc(Nc2oc(Cc3ccccc3)nc2C#N)cc1	39.8% (inactive)
CCOC(=O)C1CCc2nc3ccccc3c(=O)n21 (stereo unspecified)	2.2% (inactive)
CCCNC(=O)Nc1ccccc1C(=O)Nc1ccc(OC)cc1	7.4% (inactive)
CCC(Oc1ccccc1)C(=O)NCc1cccnc1 (stereo unspecified)	-4.9% (inactive)
COC(=O)Cc1cc(=O)n(-c2nc3ccccc3s2)[nH]1	-3% (inactive)

SMILES	activation
COc1ccc(NC(=O)Nc2cccc3cccnc23)cc1	65.5% (active)
CCCCCOC(=O)NCCOC(=O)Nc1ccc(C(=O)OCC)cc1	-12.6% (inactive)
COc1ccccc1Nc1ncnc2c1oc1ccccc12	91.8% (active)
Cc1ccccc1Cn1c(=O)[nH]c2ccccc21	-12.9% (inactive)
COc1ccccc1NC(=O)c1ccc(C)s1	50.1% (active)
O=C(Nn1cnc2ccccc2c1=O)c1ccc(F)cc1Cl	64.7% (active)
COc1cc(C2C3C(=O)N(c4ccccc4)C(=O)C3ON2c2ccccc2)ccc1O (stereo unspecified)	51.7% (active)
Fc1ccc2nc(Nc3nc4c(s3)CCCC4)sc2c1	90% (active)
Cc1c(C(=O)CN2CCOCC2)[nH]c2ccccc12	8.5% (inactive)
COc1ccc(C2C(C(=O)Nc3ccccc3OC)=C(C)Nc3nnnn32)c(OC)c1 (stereo unspecified)	-6.7% (inactive)
CCOc1cc(N2CCOCC2)c(OCC)cc1NC(=O)COc1cccc2cccnc12	8.2% (inactive)
Cc1ccc(Cn2c(NC(=O)c3ccco3)nc3ccccc32)cc1	-1.8% (inactive)
O=S(=O)(NCC1CCCO1)c1ccc2ccccc2c1 (stereo unspecified)	-16.7% (inactive)
CNC(=O)c1ccc2nc(NC(C)=O)sc2c1	6.1% (inactive)
CCN(CCCCOC(=O)c1ccc(OC)c(OC)c1)C(C)Cc1ccc(OC)cc1 (stereo unspecified)	-10.3% (inactive)
CCOC(=O)c1cc(-c2nnc(-c3cc(OC)c(OC)c(OC)c3)o2)c(C)nc1C	-11% (inactive)
CC(C)Cn1c(CCC(=O)O)ccc1-c1cccs1	2.5% (inactive)
O=C1CC(N2CCN(C(c3ccccc3)c3ccccc3)CC2)C(=O)N1 (stereo unspecified)	-23% (inactive)
COc1cc(C2C(C#N)=C(C)NC3=C2C(=O)CC(C)(C)C3)ccc1O (stereo unspecified)	1.5% (inactive)
COc1cc2cc(CN(CCN3CCCC3)C(=O)Nc3ccccc3Cl)c(=O)[nH]c2cc1OC	-8.6% (inactive)
O=C(CCC(=O)N1CCN(S(=O)(=O)c2ccccc2)CC1)NC1CCCc2ccccc21 (stereo unspecified)	-3.9% (inactive)
CCOC(=O)c1ccccc1NC(=O)CC1Nc2ccccc2NC1=O (stereo unspecified)	3.2% (inactive)
O=C(c1cnn2ccccc12)N1CCc2ccccc21	111% (active)
CCCCOC(=O)NCN1C(=O)C2C3C=CC(C3)C2C1=O (stereo unspecified)	-13.3% (inactive)
Cc1cc(C(=O)NCCCc2ccccc2)no1	16.8% (inactive)
Cc1c(C(=O)NCC2CCCO2)sc2nc(-c3ccccc3)cn12 (stereo unspecified)	9% (inactive)

SMILES	activation
COc1ccc(-n2nnc3c(=O)n(CC(=O)OCc4ccccc4)cnc32)cc1	9.3% (inactive)
O=C(Cn1cnc2c(cnn2-c2ccccc2)c1=O)NCc1ccccc1	70.3% (active)
COc1ccc(-c2noc(-c3cccc(OC)c3OC)n2)cc1OC	100% (active)
Cc1cc(NC(=O)COc2ccc(Cl)cc2Cl)n(CCC#N)n1	28.2% (inactive)
CCOC(=O)c1cc(C)sc1NC(=O)C1CCC1	9.7% (inactive)
COc1ccc(NC(=O)c2cccc(NC(=O)c3ccco3)c2)c(OC)c1	-29.9% (inactive)
COc1ccc(Cn2nnc3c(=O)[nH]c(C4CCN(C(=O)c5ccccc5Cl)CC4)nc32)cc1	-2.2% (inactive)
C=CCNC(=O)c1ccc(C)c(Br)c1	-12.1% (inactive)
Fc1ccc2nc(N3CCCCC3)sc2c1	43.3% (inactive)
O=C(CSc1nnc(-c2ccco2)n1CC1CCCO1)c1ccccc1 (stereo unspecified)	16.7% (inactive)
Cn1c(=NC(=O)c2ccco2)sc2cccc(F)c21	91.8% (active)
Cn1c(/C(C#N)=C2/CCCCCN2)nc2ccccc21	9.6% (inactive)
O=C(c1cc(-c2cccs2)on1)N1CCCCC1	41.3% (inactive)
CC(=NCC1CCCO1)c1c(O)[nH]c(=O)[nH]c1=O (stereo unspecified)	12.9% (inactive)
COc1ccccc1Cc1nc(-c2ccc(C)cc2)no1	16.4% (inactive)
CCOC(=O)C1CCCN(C(=O)c2ccc(CS(=O)(=O)c3ccc(Br)cc3)o2)C1 (stereo unspecified)	19.7% (inactive)
COc1ccc(NS(=O)(=O)c2ccc(NC(=O)C(C)(C(F)(F)F)C(F)(F)F)cc2)nn1	-13.6% (inactive)
CN(C(=O)c1ccno1)c1nnc(-c2cccnc2)s1	-11.5% (inactive)
O=C(Nc1cccc(-c2nnc(-c3ccccc3)o2)c1)C1CCCO1 (stereo unspecified)	65.8% (active)
COc1cc(-c2nc(S(=O)(=O)c3ccc(Cl)cc3)c(N(C)C)o2)cc(OC)c1OC	-17.6% (inactive)
CC(C)NS(=O)(=O)c1ccc(NC(=O)c2cccnc2)cc1	33.9% (inactive)
O=C(CSCc1cccs1)N1CCCC1	60.5% (active)
CC(=O)c1ccc(NC(=O)N[C@@H](Cc2ccccc2)C(=O)O)cc1	-21% (inactive)
COC(=O)c1ccc(NC(=O)C(C)N2C(=O)c3ccccc3C2=O)cc1 (stereo unspecified)	11.6% (inactive)
COc1ccccc1N=C1SC(C)CN1C(=O)C1CCC1 (stereo unspecified)	1.8% (inactive)
Cc1ccc(Cc2nc(-c3cccc(C)c3)no2)cc1	53.9% (active)

SMILES	activation
O=C(Nc1cccc2cccnc12)c1cccc(N2C(=O)CCC2=O)c1	9% (inactive)
CN(C(=O)COc1ccccc1)c1nnc(-c2ccncc2)s1	-6.7% (inactive)
Cc1ccc(C2CC(=O)NC(SCC(=O)OCc3ccccc3)=C2C#N)o1 (stereo unspecified)	-4.2% (inactive)
CCCCCNC(=O)Cc1ccc(OC)cc1	-9.8% (inactive)
C=C(C)Cn1c(SCC(=O)NCc2ccco2)nc2sc3c(c2c1=O)CCC3	-1.8% (inactive)
O=C(c1cccnc1NCc1ccccc1)N1CCOCC1	-2.1% (inactive)
Clc1ccc(Cc2nn3c(-c4ccncc4)nnc3s2)cc1	15.3% (inactive)
CCCCC(CCC(=O)Nc1ccc(C(=O)OCC)cc1)C(=O)O (stereo unspecified)	-8.4% (inactive)
CCC(=O)Oc1cccc(C(=O)Nc2ccc(-c3nnc(-c4ccco4)o3)cc2)c1	79.8% (active)
Cc1ccccc1-c1nnn(CC(=O)c2ccc(S(=O)(=O)N3CCCC3)cc2)n1	-10.4% (inactive)
O=C(CN1CCN(C(=O)c2ccco2)CC1)Nc1ccc(Cl)c(C(F)(F)F)c1	11.1% (inactive)
CC1C(c2ccccc2)=[N+]([O-])C2(CCCC2)N1O (stereo unspecified)	18.6% (inactive)
COc1ccc(CN(C(=O)c2cccs2)c2nccs2)cc1OC	7.7% (inactive)
CCS(=O)(=O)N1CCCC(C(=O)NCCCN(C)Cc2ccccc2)C1 (stereo unspecified)	-14.4% (inactive)
CC(=O)Nc1ccc(S(=O)(=O)N2CCN(CCCOc3cc(C)ccc3C)CC2)cc1	-14.5% (inactive)
CN(C)CCSc1nc(N)c2c3c(sc2n1)COC(C)(C)C3	3.5% (inactive)
COc1ccc(S(=O)(=O)NC2(C(F)(F)F)N=C3SCCN3C2=O)cc1 (stereo unspecified)	19.3% (inactive)
CN(C(=O)c1ccccn1)c1nnc(-c2ccccn2)s1	56.6% (active)
O=C(Nc1ccc(Oc2ccccc2)cc1)c1ccco1	44% (inactive)
O=C(Nc1ccc(Cl)cn1)c1cnn2cccnc12	63.8% (active)
O=C(CSc1nnc(-c2ccc(NS(=O)(=O)c3ccccc3)cc2)o1)NCC1CCCO1 (stereo unspecified)	-0.8% (inactive)
CCCOc1cccc(C(=O)Nc2nnn(CCC)n2)c1	26.3% (inactive)
O=C(Nc1cccnc1)c1ccc2c(c1)OCO2	13.2% (inactive)
